This passage reports IC50 results from ChEMBL document CHEMBL1133370, “N-(sulfonamido)alkyl[tetrahydro-1H-benzo[e]indol-2-yl]amines: potent antagonists of human neuropeptide Y Y5 receptor” (Bioorg Med Chem Lett, 2000).

For orientation: pIC50 means the negative decadic logarithm of the IC50, by convention in mol/L. A low value points to a large IC50.

pIC50: −log10 of the molar value. Where only a bound is given, the exact number is not on record here.

For this assay, the target named is T1, Neuropeptide Y receptor type 5 (Homo sapiens, UniProt Q15761).
T1 sequence (Q15761 whole entry): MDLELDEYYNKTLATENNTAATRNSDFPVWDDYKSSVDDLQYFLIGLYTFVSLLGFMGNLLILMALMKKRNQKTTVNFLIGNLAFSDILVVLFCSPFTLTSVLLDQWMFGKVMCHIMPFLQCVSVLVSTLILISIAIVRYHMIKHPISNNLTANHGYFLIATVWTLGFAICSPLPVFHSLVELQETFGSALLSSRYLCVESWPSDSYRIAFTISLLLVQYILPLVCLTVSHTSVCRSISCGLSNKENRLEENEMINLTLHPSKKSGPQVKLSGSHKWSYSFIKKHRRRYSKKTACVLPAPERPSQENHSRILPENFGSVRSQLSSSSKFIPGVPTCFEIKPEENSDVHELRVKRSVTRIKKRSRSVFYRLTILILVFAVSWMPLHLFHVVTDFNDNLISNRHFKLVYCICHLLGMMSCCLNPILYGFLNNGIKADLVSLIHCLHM
As to the kind of experiment: Binding affinity for human Neuropeptide Y receptor type 5 in HEK293 cells. It is filed as cell-based. Put shortly: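 Membranes from HEK293 cells stably transfected with human NPY5 cDNA, prepared in 20 mM HEPES buffer with NaCl, 0.22 mM KH2PO4, 1.3 mM CaCl2, 0.8 mM MgSO4, pH 7.4. Centrifuged, washed, membrane radioactivity gamma-counted. Non-specific binding with 300 nM NPY. IC50 is 50% inhibition of specific binding, averaged over ≥2 experiments.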
`COc1ccc2c(c1)CCC1N=C(NC(C)=O)CC21` (stereo not drawn) showed a negative logarithm of the IC50 (pIC50) of less than 6.00.
The figure for `O=C(NC1=NC2CCc3cc(O)ccc3C2C1)[C@H]1CC[C@H](CNS(=O)(=O)c2ccccc2)CC1` (stereo partly drawn) is 8.05.
`COc1ccc2c(c1)CCC(NCCc1ccc(OC)c(OC)c1)C2Cc1ccccc1` (stereo not drawn): the pIC50 was approximately 6.00.
`COc1ccc2c(c1)CCC1N=C(NC(=O)[C@H]3CC[C@H](CNS(=O)(=O)c4ccccc4F)CC3)CC21` (stereo partly drawn) showed a pIC50 of 6.92.
The molecule `O=C(NC1=NC2CCc3cc(Cl)ccc3C2C1)[C@H]1CC[C@H](CNS(=O)(=O)c2ccccc2)CC1` (stereo partly drawn) gave a negative logarithm of the IC50 (pIC50) of 6.95.
`O=S(=O)(NC[C@H]1CC[C@H](CNC2=NC3CCc4ccccc4C3C2)CC1)c1ccccc1` (stereo partly drawn) showed a negative-log IC50 (pIC50) of 7.41.
For `COc1ccc2c(c1)CCC1N=C(NC[C@H]3CC[C@H](CNS(=O)(=O)c4ccccc4)CC3)CC21` (stereo partly drawn) the value was 7.24; for `O=S(=O)(NC[C@H]1CC[C@H](CNC2=NC3CCc4cc(O)ccc4C3C2)CC1)c1ccccc1` (stereo partly drawn), 9.00.
In the case of `O=C(NC1=NC2CCc3ccccc3C2C1)[C@H]1CC[C@H](CNS(=O)(=O)c2ccccc2)CC1` (stereo partly drawn), the pIC50 is 7.22.
For `O=S(=O)(NC[C@H]1CC[C@H](CNC2=NC3CCc4cc(Cl)ccc4C3C2)CC1)c1ccccc1` (stereo partly drawn) the value was 7.27; for `COc1ccc2c(c1)CCC1N=C(NC[C@H]3CC[C@H](CNS(=O)(=O)c4ccccc4F)CC3)CC21` (stereo partly drawn), 7.46.
As for `COc1ccc2c(c1)CCC1N=C(NC(=O)[C@H]3CC[C@H](CNS(=O)(=O)c4ccccc4)CC3)CC21` (stereo partly drawn), the pIC50 is 7.04.
In turn, `N[C@@H](CCCCNS(=O)(=O)c1ccccc1F)C(=O)NC1=NC2CCc3cc(F)ccc3C2C1` (stereo partly drawn) gave a pIC50 of 6.69.
